Activity, EC50 and Emax data for 39 compounds are collected here from ChEMBL document CHEMBL4007473, “Discovery of Potent and Orally Bioavailable GPR40 Full Agonists Bearing Thiophen-2-ylpropanoic Acid Scaffold” (J Med Chem, 2017).

The target of data set [1] is T1, Free fatty acid receptor 1 (Homo sapiens, UniProt O14842). Nature of the data set: Agonist activity at human GPR40 expressed in CHO cells assessed as increase in intracellular Ca2+ flux at 10 uM by Fluo 4-AM dye based assay. Format: functional, cell-based. The essentials:
(§1)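 CHO cells stably expressing hGPR40 or hGPR120, seeded and incubated overnight at 37 ℃, 5% CO2. Loaded 90 min with Fluo 4-AM (3 μM) and probenecid (2.5 mM) in HBSS/0.1% BSA, washed, equilibrated 10 min. Ca2+ read as change in 585/525 ratio before and after compound addition; EC50 and Emax fitted from curves, Emax relative to reference agonist 4; mean ± SD, three independent experiments.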

Data set [2] addresses T1, Free fatty acid receptor 1. Put plainly: Agonist activity at human GPR40 expressed in CHO cells assessed as increase in intracellular Ca2+ flux by Fluo 4-AM dye based assay. Format: functional, cell-based.
Data set [3] addresses T1, Free fatty acid receptor 1. Put plainly: Agonist activity at human GPR40 expressed in HEK293T cells transfected with 5 ug of GPR40 expression plasmid assessed as increase in intracellular Ca2+ flux by Fluo 4-AM dye based assay. Format: functional, cell-based. The following applies: HEK-293T. The essentials:
(§2)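 Plasmid titration: HEK293T cells transiently transfected with 5 μg or 0.05 μg hGPR40 expression plasmid, plated on poly-D-lysine and held 24 h. Loaded with Fluo 4-AM (3 μM) and probenecid (2.5 mM) in HBSS/0.1% BSA for 90 min, washed, equilibrated 10 min. Ca2+ response measured as change in 585/525 ratio after compound addition; mean ± SD of three experiments.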

The nature of data set [4]: Inhibition of hepatobiliary transporter in Sprague-Dawley rat sandwich-cultured rat hepatocytes assessed as decrease in d8-TCA by measuring biliary excretion index at 1 to 25 uM incubated for 15 mins followed by d8-TCA addition measured after 15 mins by LC-MS/MS analysis. Format: ADME. Particulars: 0.25 h. The essentials: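 Sandwich-cultured hepatocytes from male SD rats exposed to compound 15 min in standard HBSS. Cells rinsed and pre-incubated 15 min at 37 ℃ in standard or Ca2+-free HBSS, then incubated 15 min with compound plus 1 µM d8-TCA. Washed with ice-cold PBS; cellular d8-TCA measured by LC-MS/MS. BEI = (A_HBSS – A_Ca-free)/A_HBSS × 100%.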

In data set [5] the test system is Mus musculus. Put plainly: Antidiabetic activity in ICR mouse assessed as decrease in blood glucose AUC at 10 mg/kg, po administered 30 mins prior to glucose challenge measured 120 mins post dose by OGTT. It is filed as functional, organism-based. The essentials: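 Six-week-old male ICR mice fasted 16 h, n = 10 per group, dosed orally in 0.5% methylcellulose/20% PEG400 (10 or 20 mg/kg). Oral glucose load 2.5 g/kg by gavage 30 min later. Tail-vein glucose read at -30, 0, 30, 60, 90 and 120 min; AUC0-120 min computed and compared with vehicle.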

In data set [6] the target is T1, Free fatty acid receptor 1. Put plainly: Agonist activity at human GPR40 expressed in HEK293T cells transfected with 0.05 ug of GPR40 expression plasmid assessed as increase in intracellular Ca2+ flux by Fluo 4-AM dye based assay. Particulars: HEK-293T. Format: functional, cell-based. The essentials:
as §2

For data set [7], the target named is Free fatty acid receptor 1 (Mus musculus) (UniProt Q76JU9). Nature of the data set: Agonist activity at GPR40 in mouse MIN6 cells assessed as increase in 25 mM glucose-stimulated insulin secretion at 300 nM after 1 hr by ELISA. Format: cell-based. A digest of the protocol: (§3)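 MIN6 cells pre-incubated 2 h at 37 ℃ in KRBH buffer with 0.1% BSA, then stimulated 1 h at 37 ℃ with 2 mM or 25 mM glucose, alone or with test agents. Insulin secreted into supernatant quantified by ELISA; mean ± SD of four independent experiments, compared with DMSO.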

The target is the same in data set [8]. Put plainly: Agonist activity at GPR40 in mouse MIN6 cells assessed as increase in 25 mM glucose-stimulated insulin secretion at 10 uM after 1 hr by ELISA. Format: cell-based. The essentials:
as §3

Data set [9] addresses T1, Free fatty acid receptor 1. Nature of the data set: Agonist activity at human GPR40 expressed in CHO cells assessed as increase in intracellular Ca2+ flux by Fluo 4-AM dye based assay relative to 3-(4-((2',6'-dimethylbiphenyl-3-yl)methoxy)phenyl)propanoic acid. It is filed as functional, cell-based. The essentials: as §1
The target of data set [10] is T2, Peroxisome proliferator-activated receptor gamma (Homo sapiens, UniProt P37231).
T2 sequence (P37231 whole entry): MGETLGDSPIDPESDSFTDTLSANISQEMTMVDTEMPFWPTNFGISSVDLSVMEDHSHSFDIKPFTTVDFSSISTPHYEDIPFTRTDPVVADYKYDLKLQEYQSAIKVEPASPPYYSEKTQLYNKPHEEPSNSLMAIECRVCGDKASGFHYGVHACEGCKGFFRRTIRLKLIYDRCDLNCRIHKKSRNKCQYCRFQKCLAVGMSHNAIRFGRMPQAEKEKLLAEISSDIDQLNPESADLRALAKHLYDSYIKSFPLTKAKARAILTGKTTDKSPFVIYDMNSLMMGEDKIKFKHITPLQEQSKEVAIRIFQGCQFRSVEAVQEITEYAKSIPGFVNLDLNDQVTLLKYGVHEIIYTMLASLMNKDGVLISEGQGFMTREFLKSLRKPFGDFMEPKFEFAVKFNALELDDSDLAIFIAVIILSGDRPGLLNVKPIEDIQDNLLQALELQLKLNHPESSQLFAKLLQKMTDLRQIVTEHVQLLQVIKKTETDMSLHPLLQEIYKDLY
Put plainly: Agonist activity at PPARgamma (unknown origin) expressed in HEK293T cells by luciferase reporter gene assay. It is filed as cell-based.

The target of data set [11] is T3, Free fatty acid receptor 4 (Homo sapiens, UniProt Q5NUL3).
T3 sequence (Q5NUL3 whole entry): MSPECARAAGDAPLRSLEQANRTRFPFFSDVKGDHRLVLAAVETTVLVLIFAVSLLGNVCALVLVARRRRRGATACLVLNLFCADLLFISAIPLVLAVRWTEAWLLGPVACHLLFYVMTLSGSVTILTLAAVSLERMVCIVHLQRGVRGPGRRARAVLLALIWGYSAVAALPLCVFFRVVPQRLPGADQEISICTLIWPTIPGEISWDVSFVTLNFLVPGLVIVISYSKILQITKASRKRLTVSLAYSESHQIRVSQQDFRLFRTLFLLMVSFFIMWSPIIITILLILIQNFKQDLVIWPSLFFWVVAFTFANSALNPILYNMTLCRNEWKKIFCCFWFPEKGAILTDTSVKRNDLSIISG
Put plainly: Agonist activity at human GPR120 expressed in CHO cells assessed as increase in intracellular Ca2+ flux by Fluo 4-AM dye based assay. It is filed as functional, cell-based. The essentials: as §1

Data set [12] has as its target T1, Free fatty acid receptor 1. Nature of the data set: Agonist activity at human GPR40 expressed in CHO cells assessed as increase in intracellular Ca2+ flux at 20 uM by Fluo 4-AM dye based assay. It is filed as functional, cell-based. A digest of the protocol:
as §1

The source made the active and inactive calls. The calls are words filed in the database; no cut-off is given here.

T1 sequence (O14842 whole entry): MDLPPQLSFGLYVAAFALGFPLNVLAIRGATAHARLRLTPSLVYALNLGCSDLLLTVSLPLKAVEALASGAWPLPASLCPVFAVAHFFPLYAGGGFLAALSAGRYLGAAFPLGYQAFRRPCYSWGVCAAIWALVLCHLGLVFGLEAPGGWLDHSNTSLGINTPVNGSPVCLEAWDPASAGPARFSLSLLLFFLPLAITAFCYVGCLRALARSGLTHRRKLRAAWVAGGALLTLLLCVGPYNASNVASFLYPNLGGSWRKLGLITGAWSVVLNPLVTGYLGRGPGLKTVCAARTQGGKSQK
Sequence of Free fatty acid receptor 1 (Mus musculus) (Q76JU9 whole entry): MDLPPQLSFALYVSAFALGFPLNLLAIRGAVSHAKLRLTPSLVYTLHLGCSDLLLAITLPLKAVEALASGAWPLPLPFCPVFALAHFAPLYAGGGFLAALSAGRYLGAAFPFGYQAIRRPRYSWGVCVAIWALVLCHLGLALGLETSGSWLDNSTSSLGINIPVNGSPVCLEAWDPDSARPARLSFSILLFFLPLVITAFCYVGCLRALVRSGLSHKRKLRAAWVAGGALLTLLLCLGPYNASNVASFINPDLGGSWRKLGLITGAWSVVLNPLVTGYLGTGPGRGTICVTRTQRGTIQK

With `Cc1cccc(C)c1-c1cccc(COc2ccc(C(C)CC(=O)O)s2)c1` (racemic), the outcome in data set [1] was inactive.
On the same count and under the same terms, the result for `O=C(O)CCc1ccc(OCc2cccc(-c3cc(Cl)nc(Cl)c3)c2)s1` reads “inactive”.
Regarding `O=C(O)CCc1ccc(OCc2cccc(-c3ccncc3Cl)c2)s1`, the EC50 in [2] was 2010 nM.
With `CCCC(CC(=O)O)c1ccc(OCc2cccc(-c3c(C)cccc3C)c2)s1` (racemic), the outcome in [1] was inactive.
Consider `Cc1cccc(C)c1-c1cccc(COc2ccc(CC3SC(=O)NC3=O)s2)c1` (centres undefined), for which, in data set [2], the EC50 worked out at 82 nM.
As for `Cc1cc(OCCCS(C)(=O)=O)cc(C)c1-c1cccc(COc2ccc3c(c2)OC[C@H]3CC(=O)O)c1`, the outcome in [3], in data set [5], in data set [7] and in data set [8] was Active. Further, in [4], the Activity result is reported as “Not Active”. The outcome in data set [6] was inactive.
For the compound `Cc1cccc(C)c1-c1cccc(COc2csc(CCC(=O)O)c2)c1`, the Emax in data set [9] is 135%. Besides, the EC50 in data set [2] turned out to be 2320 nM.
As for `NC(=O)c1ccccc1-c1cccc(COc2ccc(CCC(=O)O)s2)c1`, the result in data set [1] was inactive.
As for `COc1ccccc1-c1cccc(COc2ccc(CCC(=O)O)s2)c1`, in [1], the outcome was inactive.
On to `Cc1cccc(C)c1-c1cccc(COc2ccc(C(CC(=O)O)C3CC3)s2)c1` (racemic), for which, in [2], the EC50 was determined as 3920 nM.
As for `Cc1cccc(C)c1-c1cccc(COc2ccc(CCC(=O)O)s2)c1`, the EC50 is over 10000 nM in data set [10], over 10000 nM in data set [11] and 32 nM in data set [2]. Also, the Emax in [9] is 140%. Besides, the result in data set [8] was inactive.
On to `O=C(O)CCc1ccc(OCc2cccc(-c3ccccc3C(F)(F)F)c2)s1`, for which the concentration giving a half-maximal response (EC50) in data set [2] was found to be 2710 nM.
Turning to `CC#CC(CC(=O)O)c1ccc(OCc2cccc(-c3c(C)cccc3C)c2)s1` (racemic), the EC50 in data set [2] amounted to 210 nM.
For `Cc1cccc(C)c1-c1cccc(COc2cc3sc(CCC(=O)O)cc3s2)c1`, the outcome in [12] was inactive.
For `Cc1cccc(C)c1-c1cccc(COc2cn(CCC(=O)O)nn2)c1`, the Emax in data set [9] turned out to be 97.9%. For the same compound, the EC50 in [2] was determined as 14800 nM.
Consider `O=C(O)CCc1ccc(OCc2cccc(-c3ccc(C(F)(F)F)cc3)c2)s1`, for which the result in data set [1] was inactive.
`Cc1cccc(C)c1-c1cccc(OCc2cn(CCC(=O)O)nn2)c1`: in [9], the Emax is 79.9%. For the same compound, the EC50 in data set [2] is 14700 nM.
As for `CCO[C@@H](CC(=O)O)c1ccc(OCc2cccc(-c3c(C)cccc3C)c2)s1`, the EC50 in [2] is 40100 nM.
Consider `Cc1cccc(C)c1-c1cccc(COc2ccc(C(C#N)CC(=O)O)s2)c1` (racemic), for which, in data set [2], the EC50 is 110 nM.
For the compound `Cc1cccc(C)c1-c1ccc(COc2ccc(CCC(=O)O)s2)cc1`, the result in data set [12] was inactive.
Consider `CCC(CC(=O)O)c1ccc(OCc2cccc(-c3c(C)cccc3C)c2)s1` (racemic), for which the result in [1] was inactive.
In the case of `CC#CC(CC(=O)O)c1ccc(OCc2ccc(CN3CCC4(C=Cc5ccccc54)CC3)cc2)s1` (centres undefined), the result in data set [12] was inactive.
Take `CC/C=C\C/C=C\C/C=C\C/C=C\C/C=C\C/C=C\CCC(=O)O`: the outcome in data set [3] and in data set [6] was Active.
As to `Cc1cccc(C)c1-c1cccc(OCc2ccc(CCC(=O)O)s2)c1`, in data set [9], the maximal effect (Emax) worked out at 136%. Further, the EC50 in [2] came out at 2420 nM.
Regarding `CC#CC(CC(=O)O)c1ccc(OCc2cccc(-c3c(C)cc(OCCCS(C)(=O)=O)cc3C)c2)s1` (racemic), the EC50 in [2] amounted to 240 nM.
With `Cc1cccc(C)c1-c1cccc(COc2ccc(C(CC(=O)O)c3c[nH]nn3)s2)c1` (racemic), the outcome in [1] was inactive.
Take `Cc1cccc(C)c1-c1cccc(OCn2cc(CCC(=O)O)nn2)c1`: the Emax in data set [9] was 95.6%. In addition, the EC50 in data set [2] was determined as 32200 nM.
Take `Cc1cccc(C)c1-c1cccc(COc2cc3sc(C(=O)O)cc3s2)c1`: in data set [12], the result was inactive.
On to `Cc1cccc(C)c1-c1cccc(COc2ccc([C@H](CC(=O)O)c3ccon3)s2)c1`, for which the result in [1] was inactive.
For the compound `CC#CC(CC(=O)O)c1ccc(OCc2cccc(-c3c(C)cc(OCC4(C)COC4)cc3C)c2)s1` (racemic), the EC50 in [2] was found to be 450 nM.
Take `CC#CC(CC(=O)O)c1ccc(OCc2cccc(-c3c(C)cc(OC4CCN(C)CC4)cc3C)c2)s1` (racemic): the result in data set [1] was inactive.
Turning to `CCOC(CC(=O)O)c1ccc(OCc2cccc(-c3c(C)cccc3C)c2)s1` (racemic), the EC50 in [2] turned out to be 57 nM.
With `COc1ccc(F)c(-c2cccc(COc3ccc(CCC(=O)O)s3)c2)c1`, the EC50 in [2] is 580 nM.
Same read-out and setting: with `CC#C[C@H](CC(=O)O)c1ccc(OCc2cccc(-c3c(C)cc(OCCCS(C)(=O)=O)cc3C)c2)s1` the figure was 410 nM.
Consider `N#Cc1ccccc1-c1cccc(COc2ccc(CCC(=O)O)s2)c1`, for which the outcome in data set [1] was inactive.
Regarding `COC(CC(=O)O)c1ccc(OCc2cccc(-c3c(C)cccc3C)c2)s1` (racemic), the EC50 in data set [2] stood at 210 nM.
Turning to `CCO[C@H](CC(=O)O)c1ccc(OCc2cccc(-c3c(C)cccc3C)c2)s1`, the EC50 in data set [10] was over 10000 nM; in data set [11] it was over 10000 nM; in [2], 50 nM. Besides, the Emax in data set [9] amounted to 147%. The result in data set [8] was inactive.
Consider `N#CCc1ccccc1C#Cc1ccc(CCC(=O)O)s1`, for which the EC50 in [2] is 640 nM.
As for `Cc1cccc(C)c1-c1cccc(COc2ccc(CCC(=O)O)cc2)c1`, in data set [9], the Emax turned out to be 100%. Also, in data set [2], the EC50 came out at 8 nM.
